In ChEMBL document CHEMBL1165965, “Synthesis and structure-activity relationships of 1,2,3,4-tetrahydropyrido[2,3-b]pyrazines as potent and selective inhibitors of the anaplastic lymphoma kinase” (Bioorg Med Chem, 2010):

How the values were obtained:
[1] = target: Tyrosine-protein kinase FRK (Homo sapiens) (UniProt P42685); experiment: Inhibition of FRK at 1 uM
Outline: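 Single-concentration screen on the Ambit KINOMEscan platform, run against a panel of 250–400 kinases. Per-kinase inhibition was also summarized as S(90), the fraction of kinases inhibited by more than 90%.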

[2] = target: T1, Mitogen-activated protein kinase kinase kinase 13 (Homo sapiens) (UniProt O43283); experiment: Inhibition of LZK at 1 uM
T1 sequence (whole entry): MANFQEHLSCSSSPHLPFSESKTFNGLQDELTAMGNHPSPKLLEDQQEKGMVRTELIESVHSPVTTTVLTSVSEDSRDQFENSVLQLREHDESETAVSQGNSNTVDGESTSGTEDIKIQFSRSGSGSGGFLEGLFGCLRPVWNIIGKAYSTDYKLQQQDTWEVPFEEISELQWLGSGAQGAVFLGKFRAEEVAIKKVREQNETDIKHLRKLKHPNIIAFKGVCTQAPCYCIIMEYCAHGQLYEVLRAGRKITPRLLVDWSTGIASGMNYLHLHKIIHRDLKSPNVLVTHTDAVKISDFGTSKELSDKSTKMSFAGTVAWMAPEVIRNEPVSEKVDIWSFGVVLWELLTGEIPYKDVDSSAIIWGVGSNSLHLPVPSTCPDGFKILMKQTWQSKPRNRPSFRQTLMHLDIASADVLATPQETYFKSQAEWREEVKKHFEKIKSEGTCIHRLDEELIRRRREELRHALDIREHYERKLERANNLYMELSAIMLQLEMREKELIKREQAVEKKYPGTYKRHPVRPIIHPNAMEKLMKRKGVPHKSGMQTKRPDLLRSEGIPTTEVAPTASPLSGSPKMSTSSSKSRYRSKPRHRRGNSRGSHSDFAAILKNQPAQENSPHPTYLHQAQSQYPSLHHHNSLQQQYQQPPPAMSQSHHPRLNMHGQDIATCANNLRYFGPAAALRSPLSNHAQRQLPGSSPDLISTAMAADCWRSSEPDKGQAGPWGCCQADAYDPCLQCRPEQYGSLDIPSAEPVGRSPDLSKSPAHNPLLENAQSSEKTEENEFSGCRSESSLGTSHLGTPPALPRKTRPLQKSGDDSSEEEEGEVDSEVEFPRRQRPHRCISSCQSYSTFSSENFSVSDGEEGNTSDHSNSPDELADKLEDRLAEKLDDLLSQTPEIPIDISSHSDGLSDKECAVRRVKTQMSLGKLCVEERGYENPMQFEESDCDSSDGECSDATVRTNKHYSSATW

[3] = target: T2, Ephrin type-B receptor 2 (Homo sapiens) (UniProt P29323); experiment: Inhibition of EPHB2 at 1 uM
T2 sequence (whole entry): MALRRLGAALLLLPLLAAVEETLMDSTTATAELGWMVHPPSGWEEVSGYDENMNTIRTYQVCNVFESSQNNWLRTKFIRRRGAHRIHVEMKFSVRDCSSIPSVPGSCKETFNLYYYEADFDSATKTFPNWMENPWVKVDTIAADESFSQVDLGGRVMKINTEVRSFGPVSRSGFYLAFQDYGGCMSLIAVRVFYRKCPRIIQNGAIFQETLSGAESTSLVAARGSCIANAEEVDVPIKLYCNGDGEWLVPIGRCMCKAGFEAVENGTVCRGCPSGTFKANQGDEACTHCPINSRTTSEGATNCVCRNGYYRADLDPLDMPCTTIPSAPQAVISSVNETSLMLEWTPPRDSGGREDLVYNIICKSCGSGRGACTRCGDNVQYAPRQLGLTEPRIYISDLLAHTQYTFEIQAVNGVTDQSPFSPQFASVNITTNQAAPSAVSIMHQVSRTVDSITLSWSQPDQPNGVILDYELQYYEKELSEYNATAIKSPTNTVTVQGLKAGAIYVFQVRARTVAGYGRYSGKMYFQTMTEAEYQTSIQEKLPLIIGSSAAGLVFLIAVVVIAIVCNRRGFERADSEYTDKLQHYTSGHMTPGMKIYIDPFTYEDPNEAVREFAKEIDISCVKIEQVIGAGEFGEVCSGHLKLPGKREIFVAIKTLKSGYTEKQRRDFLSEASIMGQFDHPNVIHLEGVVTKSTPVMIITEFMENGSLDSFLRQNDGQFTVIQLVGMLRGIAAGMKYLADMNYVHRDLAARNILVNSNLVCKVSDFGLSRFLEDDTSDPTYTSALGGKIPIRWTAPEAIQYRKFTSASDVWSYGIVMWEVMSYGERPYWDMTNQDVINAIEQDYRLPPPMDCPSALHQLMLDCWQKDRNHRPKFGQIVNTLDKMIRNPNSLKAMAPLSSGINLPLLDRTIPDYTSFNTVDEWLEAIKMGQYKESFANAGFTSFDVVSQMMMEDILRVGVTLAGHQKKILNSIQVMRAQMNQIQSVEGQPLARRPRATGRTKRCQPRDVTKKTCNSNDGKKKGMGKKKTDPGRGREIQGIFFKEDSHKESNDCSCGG
Outline: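 Single-concentration screen using Ambit Bioscience KINOMEscan technology across a panel of 250–400 kinases. Per-kinase inhibition from this screen was summarized as S(90), the fraction of kinases inhibited by more than 90%.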

[4] = target: Ribosomal protein S6 kinase alpha-2 (Homo sapiens) (UniProt Q15349); experiment: Inhibition of RPS6KA2 N-terminal domain1 at 1 uM
Ribosomal protein S6 kinase alpha-2 (Homo sapiens), sequence (Q15349 whole entry, the tested form may be a part): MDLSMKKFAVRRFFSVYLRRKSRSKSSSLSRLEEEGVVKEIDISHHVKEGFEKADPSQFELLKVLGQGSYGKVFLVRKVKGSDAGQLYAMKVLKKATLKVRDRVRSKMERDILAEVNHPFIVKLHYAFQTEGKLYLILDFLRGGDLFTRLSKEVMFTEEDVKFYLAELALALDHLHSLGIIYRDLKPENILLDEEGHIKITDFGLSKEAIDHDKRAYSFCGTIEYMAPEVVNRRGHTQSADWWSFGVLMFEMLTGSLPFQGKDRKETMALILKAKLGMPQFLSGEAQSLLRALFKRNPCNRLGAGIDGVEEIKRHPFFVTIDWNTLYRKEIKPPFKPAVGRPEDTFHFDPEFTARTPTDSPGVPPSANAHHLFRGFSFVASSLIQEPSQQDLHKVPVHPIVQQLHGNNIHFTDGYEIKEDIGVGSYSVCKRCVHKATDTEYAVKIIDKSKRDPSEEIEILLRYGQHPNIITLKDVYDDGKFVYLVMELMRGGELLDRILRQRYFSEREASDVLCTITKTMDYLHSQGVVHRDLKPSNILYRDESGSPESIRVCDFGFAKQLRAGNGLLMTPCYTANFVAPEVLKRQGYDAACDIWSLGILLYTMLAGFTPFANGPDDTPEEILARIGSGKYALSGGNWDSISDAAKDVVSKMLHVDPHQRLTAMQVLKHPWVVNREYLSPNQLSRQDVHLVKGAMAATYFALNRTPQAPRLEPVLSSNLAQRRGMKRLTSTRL

Tyrosine-protein kinase FRK (Homo sapiens), sequence (P42685 whole entry): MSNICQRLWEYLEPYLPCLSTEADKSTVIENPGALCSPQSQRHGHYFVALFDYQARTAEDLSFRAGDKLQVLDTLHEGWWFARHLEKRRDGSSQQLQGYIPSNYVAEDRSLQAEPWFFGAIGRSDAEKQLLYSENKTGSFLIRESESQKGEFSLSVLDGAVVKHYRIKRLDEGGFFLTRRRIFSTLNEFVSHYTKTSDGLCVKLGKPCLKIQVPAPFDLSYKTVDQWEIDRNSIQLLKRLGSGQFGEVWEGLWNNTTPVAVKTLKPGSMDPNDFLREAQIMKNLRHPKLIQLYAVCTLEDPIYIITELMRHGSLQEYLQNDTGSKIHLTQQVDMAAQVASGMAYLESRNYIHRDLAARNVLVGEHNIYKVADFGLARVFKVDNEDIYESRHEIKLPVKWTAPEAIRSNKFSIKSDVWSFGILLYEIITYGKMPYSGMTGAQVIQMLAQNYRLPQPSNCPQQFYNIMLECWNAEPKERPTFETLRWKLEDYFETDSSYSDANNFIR

| SMILES | inhibition [1] [%] | inhibition [2] [%] | inhibition [3] [%] | inhibition [4] [%] |
| --- | --- | --- | --- | --- |
| CN1CCN(c2ccc(-c3cnc4c(c3)N(Cc3cc(F)ccc3F)CCN4)cn2)CC1 | < 50 | < 50 | < 50 | < 50 |
| O=C(c1ccc(-c2cnc3c(c2)N(Cc2cc(Cl)ccc2C(F)(F)F)CCN3)cc1)N1CCC(N2CCCC2)CC1 | < 50 | – | < 50 | < 50 |
| O=C(c1ccc(-c2cnc3c(c2)N(Cc2cc(Cl)ccc2C(F)(F)F)CCN3)cc1)N1CCCCC1 | < 50 | – | < 50 | < 50 |
| CN1CCN(c2ccc(-c3cnc4c(c3)N(Cc3c(F)ccc(F)c3Cl)CCN4)cn2)CC1 | 66 | < 50 | < 50 | < 50 |
| COC1CCN(C(=O)c2ccc(-c3cnc4c(c3)N(Cc3cc(Cl)ccc3C(F)(F)F)CCN4)cc2)CC1 | < 50 | – | < 50 | < 50 |
| O=C(O)c1ccc(-c2cnc3c(c2)N(Cc2cc(Cl)ccc2C(F)(F)F)CCN3)cc1 | < 50 | – | < 50 | < 50 |
| CC(=O)N1CCN(c2cc(-c3cnc4c(c3)N(Cc3cc(Cl)ccc3C(F)(F)F)CCN4)ccn2)CC1 | < 50 | < 50 | < 50 | < 50 |
| FC(F)(F)c1ccc(Cl)cc1CN1CCNc2ncc(-c3ccnc(N4CCNCC4)c3)cc21 | < 50 | < 50 | < 50 | < 50 |
| CN1CCN(c2ccc(-c3cnc4c(c3)N(Cc3cc(Cl)ccc3C(F)(F)F)CCN4)cn2)CC1 | < 50 | < 50 | < 50 | < 50 |
| CN1CCN(c2ccc(-c3cnc4c(c3)N(Cc3cc(Cl)ccc3Cl)CCN4)cn2)CC1 | < 50 | < 50 | < 50 | < 50 |
